Measurements from different studies.
Protocols differ between the studies behind these lines.
Target: Mitogen-activated protein kinase kinase kinase 14 (MAP3K14, Homo sapiens, UniProt Q99558)

C[C@H]1CCN(c2nccc(-c3cnn4ncccc34)n2)C1 — remaining binding (binding; competition with immobilised ligand; 1 µM): 82%
CCCCN(CCCC)C(=O)CN1C[C@H](c2cc(OC)c3c(c2)OCO3)[C@@H](C(=O)O)[C@@H]1CC(C)(C)CCC — remaining binding (cell-free assay; competition with immobilised ligand; 1 µM): 100%
CN(c1nccc(-c2cnn3ncccc23)n1)C1CC1 — remaining binding (binding; 1 µM): 100%
Cc1cnc(Nc2ccc(C(=O)N3CCC(N4CCCC4)CC3)cc2)nc1-c1cc2ccccc2s1 — remaining binding (binding; competition with immobilised ligand; 1 µM): 100%
N[C@@H]1CCN(c2nccc(-c3cnn4ncccc34)n2)C1 — remaining binding (binding; 1 µM): 91%
O=C(NCc1ncc(C(F)(F)F)cc1Cl)c1ccc2c(c1)C1(CCS(=O)(=O)CC1)[C@@H](C1CC1)N2S(=O)(=O)c1ccc(F)cc1 — remaining binding (cell-free assay; competition with immobilised ligand; 1 µM): 71%
Nc1ncc2c(n1)-c1c([nH]c3ccc(C#CC4CC4)cc13)CCCC2 — remaining binding (binding; competition with immobilised ligand; 1 µM): 73%
CN(C)c1ncc(F)c(-c2cnn3ncccc23)n1 — remaining binding (binding; competition with immobilised ligand; 1 µM): 75%
O=C(NS(=O)(=O)c1ccc(NCC2CCOCC2)c([N+](=O)[O-])c1)c1ccc(N2CCN(Cc3ccc(C(F)(F)F)cc3-c3ccc(Cl)cc3)CC2)cc1Oc1cnc2[nH]ccc2c1 — remaining binding (cell-free assay; competition with immobilised ligand; 1 µM): 65%
O=C(Nc1c[nH]nc1C(=O)NC1CCNCC1)c1cc(F)cc(F)c1 — remaining binding (binding; competition with immobilised ligand; 1 µM): 100%
CNCc1ccccc1-c1csc([C@@H](C)Nc2nc(C)nc3cc(OC)c(OC)cc23)c1 — remaining binding (cell-free assay; competition with immobilised ligand; 1 µM): 93%
CNC(=O)[C@@H]1CC[C@@H](n2c(-c3ccc4cnccc4c3)nc3ccc(C(=O)NCc4cccc(C(N)=O)c4)cc32)C1 — remaining binding (binding; competition with immobilised ligand; 1 µM): 100%
CN(C)C(=O)Cn1cc(-c2nc(C3(c4ccc(-c5cnc(N)nc5)cc4)CC3)no2)cn1 — remaining binding (cell-free assay; competition with immobilised ligand; 1 µM): 83%
CN(CCCC(F)(F)F)c1nccc(-c2cnn3ncccc23)n1 — remaining binding (binding; competition with immobilised ligand; 1 µM): 100%
C[C@@H](c1ccc(-n2cnc3c(N)ncnc32)cc1)N1CCc2nn(C)c(Cc3ccccc3)c2C1=O — remaining binding (binding; competition with immobilised ligand; 0.1 µM): 100%
O=C(NCCCN1CCOCC1)c1ccc(Nc2nccc(-c3cc4ccccc4s3)n2)cc1 — remaining binding (binding; competition with immobilised ligand; 1 µM): 87%
CN(c1ccnc(CNc2nc(Nc3ccc4c(c3)CC(=O)N4)ncc2C(F)(F)F)n1)S(C)(=O)=O — remaining binding (cell-free assay; competition with immobilised ligand; 1 µM): 65%
O=C(NCCCN1CCOCC1)c1ccc(Nc2ncc(Cl)c(-c3ccc(Cl)s3)n2)cc1 — remaining binding (binding; competition with immobilised ligand; 1 µM): 49%
CC1CCCN1c1nccc(-c2cnn3ncccc23)n1 (centres unmarked) — remaining binding (binding; competition with immobilised ligand; 1 µM): 100%
COc1cnc(Nc2cccc(S(N)(=O)=O)c2)nc1N1CCN(c2ccccc2)CC1 — remaining binding (binding; competition with immobilised ligand; 1 µM): 96%
